Sampled rows, rich in hits. Any-hit rate of the full collection: about 2.3%.
TRPC4 block: inhibitors of mouse TRPC4 channel; Q9QUQ5; HEK293 TRPC4beta/mu-opioid, DAMGO-evoked Fluo4 calcium flux; stronger effect = lower value; B-score at 10 µM; 300,000 tested, 0.39% active; AID 2247;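 active = B-score over 3 SD under the library average, no early fluorescence shift, positive overall ratio signal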
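Assay system: HEK293 cells with stable TRPC4beta plus mu-opioid receptor expression. Dosing: single dose. Measured by: Fluo4 Ca2+ flux fluorescence. Also added: DAMGO in two steps, submaximal then maximal. Read-out: B score from integrated Fluo4 fluorescence ratio.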
TRPC6 inhibitor: blocks the mouse TRPC6 cation channel; HEK293-TRPC6, membrane potential dye, ACh-evoked depolarization; stronger effect = lower value; AID 2553; 310,000 tested, 1.1% active; Q61143; B-score at 10 µM;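 active = B-score under library mean minus 3 SD, initial fluorescence not abnormally high, positive integrated signal ratio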;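 also: B-score derived from integrated fluorescence ratio over the kinetic read; more negative B-score means stronger inhibition of depolarization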
Target sequence (Q61143 whole entry, looked up): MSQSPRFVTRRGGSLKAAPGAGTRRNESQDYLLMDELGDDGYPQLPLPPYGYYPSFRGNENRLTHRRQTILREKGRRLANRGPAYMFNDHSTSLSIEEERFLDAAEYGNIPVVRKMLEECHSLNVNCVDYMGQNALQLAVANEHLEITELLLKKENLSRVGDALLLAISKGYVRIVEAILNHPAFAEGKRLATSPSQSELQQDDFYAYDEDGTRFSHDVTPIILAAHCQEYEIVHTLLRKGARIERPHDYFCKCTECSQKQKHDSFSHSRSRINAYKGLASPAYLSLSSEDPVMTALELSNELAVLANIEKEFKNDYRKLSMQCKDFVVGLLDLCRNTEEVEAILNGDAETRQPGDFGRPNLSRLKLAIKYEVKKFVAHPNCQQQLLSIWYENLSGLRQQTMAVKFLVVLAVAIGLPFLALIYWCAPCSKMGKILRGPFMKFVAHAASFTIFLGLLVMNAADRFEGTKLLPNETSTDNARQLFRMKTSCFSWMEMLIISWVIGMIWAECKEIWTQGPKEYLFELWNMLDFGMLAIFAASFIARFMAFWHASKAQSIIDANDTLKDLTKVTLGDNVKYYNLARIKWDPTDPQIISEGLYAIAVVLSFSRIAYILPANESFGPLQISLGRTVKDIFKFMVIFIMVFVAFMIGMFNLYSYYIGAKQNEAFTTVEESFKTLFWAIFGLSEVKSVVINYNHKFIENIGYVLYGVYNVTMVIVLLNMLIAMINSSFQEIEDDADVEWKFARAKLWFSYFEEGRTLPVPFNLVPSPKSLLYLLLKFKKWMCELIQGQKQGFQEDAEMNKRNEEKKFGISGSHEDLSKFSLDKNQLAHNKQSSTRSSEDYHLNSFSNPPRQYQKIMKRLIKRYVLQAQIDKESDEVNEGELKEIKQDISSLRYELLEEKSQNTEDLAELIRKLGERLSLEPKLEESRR
TRPC4 act: activators of mouse TRPC4 channel; Q9QUQ5; HEK293 TRPC4beta/mu-opioid, Fluo4 calcium fluorescence; stronger effect = higher value; B-score at 10 µM; 310,000 tested, 0.49% active;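 active = B-score above 5 SD of library B-scores, and initial fluorescence ratio not above library mean plus 5 SD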;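 also: positive B-score marks a calcium rise read as TRPC4 activation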
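Material: TRPC4beta and mu-opioid receptor HEK293 stable cells | Incubation: 45 min room-temperature Fluo4 loading, 110 s read | Detection: Kinetic Fluo4 calcium fluorescence | Measure: Integrated baseline-normalised fluorescence ratio, converted to per-well B score | Benchmarks: Low control buffer alone, high control maximal DAMGO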
TRPC6 act: activators of mouse TRPC6 channel. Q61143. HEK293-TRPC6 membrane potential dye fluorescence; stronger effect = higher value. B-score at 10 µM. 310,000 tested, 0.13% active;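 active = B-score of the integrated fluorescence ratio above library mean plus 3 SD, and starting fluorescence ratio within library mean plus 5 SD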;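 also: higher score means more depolarization so channel activation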
TRPC4 potent: TRPC4 (mouse) allosteric potentiation | B-score at 10 µM | 310,000 tested, 0.42% active | HEK293 TRPC4beta/mu-opioid, DAMGO EC20, Fluo-4 Ca2+ flux; stronger effect = higher value | AID 2227;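 active = B-score of calcium response area above 5 SD of library B-scores, with initial fluorescence ratio within 5 SD of library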;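 also: B-score of integrated fluorescence ratio over time as area under calcium response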
TRPC4 spec 2: second check of whether TRPC6 inhibitors also affect mouse TRPC4; inhibition, % at 10 µM; HEK293 TRPC4/MOR, membrane potential dye fluorescence; channel activated by saturating DAMGO dose; 920 tested, 42% active; shares compounds with TRPC6 inhibitor;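 active = compounds whose fluorescence signal differed from control wells by over 3 SD, either direction, in both duplicate plates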
TRPC4 spec: mouse TRPC4 off-target activity of TRPC6 inhibitors; 920 tested, 61% active; HEK293 TRPC4/mu-opioid, membrane potential fluorescence; shares compounds with TRPC6 inhibitor; activity change, negative = inhibition, % at 10 µM;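 active = rise or fall in signal beyond 3 SD of buffer-only wells in both replicate plates, either sign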;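 also: integrated kinetic ratio of fluorescence range over baseline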
HEK293 MPD ctr 2-1: second counter-screen for TRPC6 inhibitors: parental HEK293 cells. shares compounds with TRPC6 inhibitor. parental HEK293 membrane potential dye fluorescence; maximal acetylcholine challenge after compound addition. signal change vs control, % at 10 µM. 920 tested, 31% active;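 active = membrane potential signal moving either way by over 3 SD of the maximum-effect control, in both duplicate plates, meaning non-specific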
HEK293 MPD ctr-1: checks TRPC6 inhibitor effects in parental HEK293 cells | parental HEK293 membrane potential dye fluorescence | membrane potential signal change, % at 10 µM | 920 tested, 60% active | shares compounds with TRPC6 inhibitor;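 active = membrane potential signal shifting up or down by more than 3 SD of buffer-only wells, on both duplicate plates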
HEK293 MPD ctr-2: parental HEK293 nonspecific activity of TRPC6 modulators; shares compounds with TRPC6 inhibitor; membrane potential dye fluorescence; membrane potential signal change, % at 10 µM; 2,400 tested, 51% active; AID 488924;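 active = membrane potential signal moves up or down beyond 5 SD from buffer-only wells, on both duplicate plates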
HEK293 MPD ctr 2-2: second check of TRPC6 modulator effects in parental HEK293 cells; membrane potential dye fluorescence; after compound, maximal acetylcholine stimulation; 2,400 tested, 14% active; AID 488926; inhibition, % at 10 µM; shares compounds with TRPC6 inhibitor;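 active = membrane potential signal drops by more than 5 SD from the mean control signal, in both duplicate plates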;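 also: plate controls were acetylcholine ECmax control wells for no effect and buffer only wells for full effect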
TRPC4/MOR mod: selectivity of TRPC6 modulators against mouse TRPC4; shares compounds with TRPC6 inhibitor; 2,400 tested, 69% active; percent change from control (negative = decrease, positive = increase), % at 10 µM; HEK293 TRPC4/mu-opioid, membrane potential fluorescence;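 active = membrane potential signal moved up or down beyond 5 SD of buffer control wells, in both duplicate plates, actives on both sides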;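 also: plate controls were assay buffer wells for no effect and DAMGO maximal-effect wells for full effect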
TRPC4/MOR inh 2: second selectivity test of TRPC6 modulators against mouse TRPC4; HEK293 TRPC4/mu-opioid, membrane potential dye fluorescence; stimulated with maximal-effect DAMGO; shares compounds with TRPC6 inhibitor; 2,400 tested, 55% active; AID 488928; inhibition, % at 10 µM;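 active = drop in membrane potential signal beyond 5 SD of the control wells in both duplicate plates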;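 also: TRPC4 counter screen for TRPC6 hits run under conditions tuned for TRPC6 not TRPC4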
TRPC6 inh conf: mouse TRPC6 inhibitor confirmation; shares compounds with TRPC6 inhibitor; HEK293-TRPC6, membrane potential dye, ACh-evoked depolarization; inhibition, % at 10 µM; 3,300 tested, 43% active; AID 488960;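 active = fluorescence ratio falls more than 5 SD below the full-stimulation control mean, in both duplicate runs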;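 also: integrated fluorescence ratio of peak minus minimum over baseline after agonist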
TRPC6 act conf: confirmation of mouse TRPC6 activators. HEK293-TRPC6 membrane potential dye fluorescence, FDSS. activation, % at 10 µM. shares compounds with TRPC6 inhibitor. 2,800 tested, 11% active;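 active = ratio signal rise beyond 5 SD above unstimulated control wells' mean, seen in both duplicate runs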;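 also: plate controls were buffer EC0 wells for no effect and acetylcholine ECmax response for full effect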
Active calls of the source: *.

`CC(C)OCCCN1C=C2C(=O)C(C)(OC(=O)CCc3ccccc3)C(=O)C=C2C=C1c1ccc(C#N)cc1` (stereo not drawn) gave TRPC4 block inactive, TRPC6 inhibitor inactive, TRPC4 act inactive, TRPC6 act inactive and TRPC4 potent inactive.
`Cc1cccn2c(=O)c3cc(C(=O)NC4CCCCC4)c(=N)n(CCN4CCOCC4)c3nc12` gave TRPC4 block inactive, TRPC6 inhibitor inactive, TRPC4 act inactive, TRPC6 act inactive and TRPC4 potent inactive.
Screening COc1ccc2c(c1)-c1c(ssc1=S)C(C)(C)N2 returned TRPC4 block inactive, TRPC6 inhibitor -5.6*, TRPC4 act inactive, TRPC6 act inactive, TRPC4 potent inactive, HEK293 MPD ctr-2 -164%*, HEK293 MPD ctr 2-2 inactive, TRPC4/MOR mod -33%*, TRPC4/MOR inh 2 60%*, TRPC6 inh conf 46%* and TRPC6 act conf inactive.
For NCCSc1c(-c2ccc(F)cc2)[nH]c2ccccc12 the results were TRPC4 block inactive, TRPC6 inhibitor -6*, TRPC4 act inactive, TRPC6 act inactive, TRPC4 potent inactive, HEK293 MPD ctr-2 inactive, HEK293 MPD ctr 2-2 inactive, TRPC4/MOR mod inactive, TRPC4/MOR inh 2 83%*, TRPC6 inh conf 77%* and TRPC6 act conf inactive.
For Cc1ccc(C)c(C(=O)C(C)Sc2nc3nn(-c4ccccc4)c(=O)c-3c3n2CCCCC3)c1 (stereo not drawn) the results were TRPC4 block inactive, TRPC6 inhibitor inactive, TRPC4 act inactive, TRPC6 act inactive and TRPC4 potent inactive.
`CCOC(=O)c1c(S(=O)(=O)NCC(=O)Nc2cc(C)ccn2)c(C)n(C)c1C` gave TRPC4 block inactive, TRPC6 inhibitor inactive, TRPC4 act inactive, TRPC6 act inactive and TRPC4 potent inactive.
Brc1ccc(-c2nc3ncccn3c2NC2CCCCC2)o1 was read as TRPC4 block inactive, TRPC6 inhibitor -5*, TRPC4 act inactive, TRPC6 act inactive, TRPC4 potent inactive, HEK293 MPD ctr-2 116%*, HEK293 MPD ctr 2-2 inactive, TRPC4/MOR mod 22%*, TRPC4/MOR inh 2 36%*, TRPC6 inh conf inactive and TRPC6 act conf inactive.
For Cc1ccc(C(=O)N2CCN(S(=O)(=O)c3ccc(C(C)C)cc3)CC2)s1 the results were TRPC4 block inactive, TRPC6 inhibitor -13*, TRPC4 act inactive, TRPC6 act 15*, TRPC4 potent inactive, HEK293 MPD ctr-2 inactive, HEK293 MPD ctr 2-2 inactive, TRPC4/MOR mod inactive, TRPC4/MOR inh 2 inactive, TRPC6 inh conf inactive and TRPC6 act conf inactive.
For Cc1ccc(CN2CCN(CCCn3cccn3)CC2CCO)cc1 (stereo not drawn) the results were TRPC4 block inactive, TRPC6 inhibitor inactive, TRPC4 act inactive, TRPC6 act inactive and TRPC4 potent inactive.
CN1CCN(c2ccc(NC(=O)c3cc4ccccc4o3)cc2)CC1 was read as TRPC4 block inactive, TRPC6 inhibitor -5.2*, TRPC4 act inactive, TRPC6 act inactive, TRPC4 potent inactive, HEK293 MPD ctr-2 inactive, HEK293 MPD ctr 2-2 inactive, TRPC4/MOR mod inactive, TRPC4/MOR inh 2 48%*, TRPC6 inh conf 41%* and TRPC6 act conf inactive.
`COc1ccc(CCNC(=O)C2CCN(Cc3nc(-c4cccc(Cl)c4)oc3C)CC2)cc1OC` gave TRPC4 block inactive, TRPC6 inhibitor -7.3*, TRPC4 act inactive, TRPC6 act inactive, TRPC4 potent inactive, HEK293 MPD ctr-2 inactive, HEK293 MPD ctr 2-2 inactive, TRPC4/MOR mod inactive, TRPC4/MOR inh 2 75%*, TRPC6 inh conf inactive and TRPC6 act conf inactive.
Screening COc1ccc(CCNC(=O)C(=O)NCC2OCCN2S(=O)(=O)c2ccc(Cl)cc2)cc1OC (stereo not drawn) returned TRPC4 block inactive, TRPC6 inhibitor inactive, TRPC4 act inactive, TRPC6 act inactive and TRPC4 potent inactive.
Screening Cc1ccc(CNCCC2=CCCCC2)cc1 returned TRPC4 block inactive, TRPC6 inhibitor -7.1*, TRPC4 act inactive, TRPC6 act inactive, TRPC4 potent inactive, TRPC4 spec 2 inactive, TRPC4 spec inactive, HEK293 MPD ctr 2-1 inactive, HEK293 MPD ctr-1 inactive, TRPC6 inh conf inactive and TRPC6 act conf inactive.
`Cc1ccnc(NS(=O)(=O)c2ccc3ccccc3c2)n1` gave TRPC4 block inactive, TRPC6 inhibitor inactive, TRPC4 act inactive, TRPC6 act inactive and TRPC4 potent inactive.
CNC(=O)CC1C(=O)N(c2ccc(F)cc2)C(=S)N1NC(=O)c1ccc(Cl)cc1 (stereo not drawn) was read as TRPC4 block inactive, TRPC6 inhibitor -5.6*, TRPC4 act inactive, TRPC6 act inactive, TRPC4 potent inactive, HEK293 MPD ctr-2 inactive, HEK293 MPD ctr 2-2 inactive, TRPC4/MOR mod inactive, TRPC4/MOR inh 2 inactive, TRPC6 inh conf inactive and TRPC6 act conf inactive.
For COc1cc(-c2nc(CN3CCN(C(=O)c4ccco4)CC3)c(C)o2)ccc1F the results were TRPC4 block inactive, TRPC6 inhibitor -6.3*, TRPC4 act inactive, TRPC6 act 12*, TRPC4 potent inactive, HEK293 MPD ctr-2 inactive, HEK293 MPD ctr 2-2 inactive, TRPC4/MOR mod 12%*, TRPC4/MOR inh 2 inactive, TRPC6 inh conf 62%* and TRPC6 act conf 139%*.

Assay outcomes from PubChem BioAssay.
